Source: PubChem BioAssay
PRMT1 inh: blocks human protein arginine methyltransferase 1; Q99873; recombinant PRMT1, activity-based probe fluorescence polarization; inhibition, % at 2.79 µM; actives 1.3% (n = 370,000);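 active = inhibition above about 21% made by adding two undisclosed values, limit read from the data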
Target sequence (Q99873 whole entry, looked up): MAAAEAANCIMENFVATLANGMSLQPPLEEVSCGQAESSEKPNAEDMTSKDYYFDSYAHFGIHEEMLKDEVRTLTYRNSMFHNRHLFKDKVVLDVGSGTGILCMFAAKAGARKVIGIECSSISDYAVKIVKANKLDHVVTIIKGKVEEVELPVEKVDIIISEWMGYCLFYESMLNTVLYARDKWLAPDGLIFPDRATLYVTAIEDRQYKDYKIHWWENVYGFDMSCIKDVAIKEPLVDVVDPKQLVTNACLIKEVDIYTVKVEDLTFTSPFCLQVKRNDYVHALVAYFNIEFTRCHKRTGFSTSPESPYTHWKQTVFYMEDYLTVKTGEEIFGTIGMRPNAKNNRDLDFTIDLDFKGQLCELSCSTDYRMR
TDP2 inh: blocks human TDP2 phosphodiesterase activity | O95551 | AID 720702 | recombinant TDP2, T5PNP hydrolysis, p-nitrophenol absorbance 415 nm | inhibition, % at 12.8 µM | actives 0.34% (n = 370,000);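 active = inhibition above the mean of all tested compounds plus 3 SD, set per campaign, cut at about 25% in these data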
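Test system: Human TDP2 enzyme | Reagent: 5 mM T5PNP | Compound dosing: 12.8 µM single point, 1% DMSO | Incubation: Enzyme reaction with compound for 2 h at 37 °C | Technique: p-Nitrophenol epi absorbance | Read-out: % inhibition relative to enzyme-containing and enzyme-free wells | Benchmarks: High control without enzyme, low control DMSO plus TDP2 | Replicates: Singlicate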
GSTO1 counter: GSTO1 inhibition, counter-screen for RBBP9 inhibitors. P78417. recombinant GSTO1, activity-based probe fluorescence polarization. inhibition, % at 5.96 µM. actives 1.1% (n = 300,000);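 active = inhibition above the campaign mean inhibition plus 3 SD, cut at about 35% in these data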
PAD4 FP inh: PAD4 (human) enzyme inhibition; recombinant PAD4, RCA probe fluorescence polarization; Q9UM07; actives 0.41% (n = 330,000); inhibition, % at 6.36 µM;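 active = percent inhibition above a cutoff equal to the mean of all tested compounds plus 3 SD, cut at about 15% in these data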
eLon inh: inhibitors of E. coli Lon protease; actives 0.42% (n = 360,000); P0A9M0; inhibition, % at 7.94 µM; purified E. coli Lon protease, fluorescence polarization; in the data active = inhibition above about 13%, passing the limit was not always enough
PRMT1 confirm: PRMT1 (human) inhibition, FP confirmation; shares compounds with PRMT1 inh; inhibition, % at 2.79 µM; recombinant His-PRMT1, activity-based probe fluorescence polarization; AID 687036; actives 42% (n = 3,300);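 active = mean inhibition across replicates above the hit cutoff derived for the earlier primary screen, cut at about 22% in these data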
Each line names hits and unclear results; the compound was inactive in the other large screens (follow-up assays come after a bar, where shown). Hits are enriched below; roughly 2.5% of the tested compounds scored in any of these assays.

FC(F)(F)c1nc(=S)c2ccccc2[nH]1	PRMT1 inh 33 (no result: GSTO1 counter, PAD4 FP inh) | PRMT1 confirm 25
CN1CCN(NC(=O)CN2C(=O)S/C(=C\c3c(Cl)cccc3Cl)C2=O)CC1	PRMT1 inh 26.2 | PRMT1 confirm inactive
COc1cccc2c(SCC(=O)N/N=C/c3ccccc3)cc(C)nc12	PRMT1 inh 46.8 | PRMT1 confirm inactive
COC(=O)C[C@@H]1CC[C@@H]2[C@H](COc3ccc(NC(=O)c4ccc(F)c(F)c4)cc3C(=O)N2C)O1	none (no result: GSTO1 counter, PAD4 FP inh, eLon inh)
Cc1cccc2nc(CSCc3ccco3)cn12	PRMT1 inh 27 | PRMT1 confirm inactive
Cc1ccc(C)c(NC(=O)CSc2sc3c(O)cc(=O)[nH]c3c2C#N)c1	PRMT1 inh 55 | PRMT1 confirm inactive
Cc1ccc(NC(=O)CSc2nnc3c(n2)[nH]c2ccccc23)cc1	none
CN(C(=O)CNC(=O)c1ccccc1OCC(=O)Nc1ccc(I)cc1)c1ccccc1	PRMT1 inh 31 (no result: GSTO1 counter, PAD4 FP inh, eLon inh) | PRMT1 confirm inactive
COc1ccc(CN2C(=O)[C@]3(NCCc4c3[nH]c3ccc(OC)cc43)c3cc(F)ccc32)cc1	none (no result: GSTO1 counter, PAD4 FP inh, eLon inh)
CSc1nncc(/C(C)=N\Nc2ccccc2C)n1	none
Cc1cccc(N=C2NC(=O)/C(=C/C=C/c3ccco3)S2)c1C	PRMT1 inh 29 | PRMT1 confirm 31
CC1CCC2(CCC(=O)N2CCCOC(=O)NC(C)(C)C)CC1 (centres undefined)	none (no result: GSTO1 counter, PAD4 FP inh, eLon inh)
CCN(c1ccc(NS(=O)(=O)c2cc(Cl)ccc2Cl)cc1)C(C)C	PRMT1 inh 32.4 | PRMT1 confirm inactive
Cc1ccc(S(=O)(=O)Nc2ccc3c(c2)C(=O)c2ccccc2-3)cc1	none (no result: GSTO1 counter, PAD4 FP inh)
Cc1ccc(O)c(C=Nc2cc(C)ccc2O)c1	none (no result: PRMT1 inh, TDP2 inh)
Cc1ccc(S(=O)(=O)N2CCSC2c2ccco2)cc1 (centres undefined)	PRMT1 inh 31.0 | PRMT1 confirm inactive
C[C@@H](CO)N(Cc1cn(Cc2ccccc2)nn1)S(=O)(=O)c1ccc(F)cc1Br	none (no result: GSTO1 counter, PAD4 FP inh, eLon inh)
O=C1CC(N2CCN(c3ccc(F)cc3)CC2)C(=O)N1c1ccc(F)cc1 (centres undefined)	none
CCn1c2ccccc2c2cc(C=NNC(=O)CSc3nc4ccccc4c(=O)n3-c3ccccc3)ccc21	none (no result: GSTO1 counter, PAD4 FP inh, eLon inh)
CC(=O)C(=Nc1cccc(Cl)c1)NNc1ccccc1C	PRMT1 inh 83.1 | PRMT1 confirm inactive
COc1ccc(S(=O)(=O)N(C(=O)C(C)C)c2ccc3oc(=O)sc3c2)cc1	PRMT1 inh 68 | PRMT1 confirm 39
COC(=O)c1ccc(C)c(NC(=O)CSc2sc3c(O)cc(=O)[nH]c3c2C#N)c1	PRMT1 inh 49 | PRMT1 confirm inactive
COc1ccccc1NC(=O)c1ccccc1Nc1ccccc1	none
Cn1c(NC(=O)c2ccccc2)nc(Cc2ccccc2)c1-c1ccccc1	none (no result: GSTO1 counter, PAD4 FP inh, eLon inh)
COc1ccc(N2C(=O)CC(N3CCCCC3)C2=O)cc1 (centres undefined)	PRMT1 inh 80.0 | PRMT1 confirm inactive
CCN(CC)C(=O)CC[C@H]1CC[C@]2(CCCN(C(=O)C(C)(C)C)C2)O1	none (no result: GSTO1 counter, PAD4 FP inh, eLon inh)
NC(=O)SCC(=O)Nc1ccccc1C(=O)O	PRMT1 inh 36.6 | PRMT1 confirm 81.2
COc1ccc(C=Cc2ccc3ccccc3n2)c(OC)c1	PRMT1 inh 147 (no result: GSTO1 counter, PAD4 FP inh) | PRMT1 confirm inactive
S=C(Nc1ccc(Br)cc1)OCCN1CCCC12CCC(c1ccccc1)CC2 (centres undefined)	PRMT1 inh 52 (no result: GSTO1 counter, PAD4 FP inh, eLon inh) | PRMT1 confirm 56
CC(=O)N1CCc2cc(S(=O)(=O)CCC(=O)NCCc3ccc(C)cc3)ccc21	none
Cc1c(C(=O)N/N=C/c2ccncc2)nnn1-c1nonc1N	none (no result: GSTO1 counter, PAD4 FP inh)
CC(=O)N(C(C)=O)n1c(C)nc2sc3c(c2c1=O)CCCC3	none
COc1ccc(N2C(=O)CC(N3CCCC4CCCCC43)C2=O)cc1 (centres undefined)	PRMT1 inh 52.5 | PRMT1 confirm inactive
O=C(CCN1C(=O)C2C3C=CC(C3)C2C1=O)N1CCCCC1 (centres undefined)	none
